The target of series [1] is Melanocyte-stimulating hormone receptor (Homo sapiens, UniProt Q01726). Nature of the series: Concentration required for 50% inhibition by displacement of [125I]NDP-alpha-MSH of human MC1R expressed in CHO cells. In kind it is cell-based.
Series [2] has as its target Melanocortin receptor 3 (Homo sapiens, UniProt P41968). Nature of the series: Concentration required for 50% inhibition by displacement of [125I]NDP-alpha-MSH of human MC3R expressed in CHO cells. It is filed as cell-based. (Loss of bound radioactivity is the signal in a displacement assay; it reports binding, not function.)
The target of series [3] is Melanocortin receptor 4 (Homo sapiens, UniProt P32245). As to the kind of experiment: Concentration required for 50% inhibition by displacement of [125I]NDP-alpha-MSH of human MC4R expressed in CHO cells. It is filed as cell-based. The method, boiled down:
(§1)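 Competition binding against [125I]-NDP-α-MSH at human melanocortin receptors expressed in CHO cells. Values are means ± standard error from at least three determinations.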

In series [4] the target is Melanocortin receptor 5 (Homo sapiens, UniProt P33032). Nature of the series: Concentration required for 50% inhibition by displacement of [125I]NDP-alpha-MSH of human MC5R expressed in CHO cells. It is filed as cell-based. In a few lines:
as §1

Series [5] in a line: Pharmacokinetic parameter F studied in dog. In kind it is ADME, organism-based, Canis lupus familiaris. Particulars: in vivo. In a few lines: (§2)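 Beagle dogs were dosed with a solution in EtOH/PEG/water (1:4:5), 0.5 mg iv and 2.0 mg/kg po. F, clearance, Vdss, t1/2 and tmax were derived from these doses.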
Series [6] can be described thus: Pharmacokinetic parameter F studied in rat. It is filed as ADME, organism-based. Particulars: in vivo. In a few lines: (§3)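 Sprague–Dawley rats were dosed with a EtOH/PEG/water (1:4:5) solution, 1 mg/kg iv and 4 mg/kg po. F, clearance, Vdss and t1/2 were derived from these doses.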
Series [7] in a line: Pharmacokinetic parameter hal life studied in dog. It is filed as ADME, organism-based, Canis lupus familiaris. The following applies: in vivo. The method, boiled down: as §2
Series [8] in a line: Pharmacokinetic parameter hal life studied in rat. It is filed as ADME, organism-based. Particulars: in vivo. The method, boiled down:
as §3

Series [9] can be described thus: Pharmacokinetic parameter Cl(clearance) studied in dog. The following applies: in vivo. In kind it is ADME, organism-based, Canis lupus familiaris. In a few lines: as §2
A short description of series [10]: Pharmacokinetic parameter Cl(clearance) studied in rat. In kind it is ADME, organism-based. The following applies: in vivo. The method, boiled down:
as §3

Series [11] in a line: Pharmacokinetic parameter Vdss studied in dog. The following applies: in vivo, read-out: Vdss. It is filed as ADME, organism-based, Canis lupus familiaris. The method, boiled down:
as §2

A short description of series [12]: Pharmacokinetic parameter Vdss studied in rat. It is filed as ADME, organism-based. The following applies: in vivo, read-out: Vdss. The method, boiled down:
as §3

Series [13] in a line: Pharmacokinetic parameter max half life studied in dog. Particulars: in vivo. It is filed as ADME, organism-based, Canis lupus familiaris. In a few lines:
as §2

SMILES strings stand for the structures.

Melanocortin receptor 3, sequence (P41968 whole entry): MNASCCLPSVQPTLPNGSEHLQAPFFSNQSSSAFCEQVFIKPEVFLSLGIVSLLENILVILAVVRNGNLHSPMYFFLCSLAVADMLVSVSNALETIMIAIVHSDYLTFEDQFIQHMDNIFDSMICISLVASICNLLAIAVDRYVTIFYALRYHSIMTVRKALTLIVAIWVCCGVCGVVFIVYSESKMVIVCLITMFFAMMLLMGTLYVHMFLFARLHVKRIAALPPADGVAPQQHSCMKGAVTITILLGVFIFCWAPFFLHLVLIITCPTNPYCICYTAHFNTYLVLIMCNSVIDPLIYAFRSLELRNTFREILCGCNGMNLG
Melanocyte-stimulating hormone receptor, sequence (Q01726 whole entry): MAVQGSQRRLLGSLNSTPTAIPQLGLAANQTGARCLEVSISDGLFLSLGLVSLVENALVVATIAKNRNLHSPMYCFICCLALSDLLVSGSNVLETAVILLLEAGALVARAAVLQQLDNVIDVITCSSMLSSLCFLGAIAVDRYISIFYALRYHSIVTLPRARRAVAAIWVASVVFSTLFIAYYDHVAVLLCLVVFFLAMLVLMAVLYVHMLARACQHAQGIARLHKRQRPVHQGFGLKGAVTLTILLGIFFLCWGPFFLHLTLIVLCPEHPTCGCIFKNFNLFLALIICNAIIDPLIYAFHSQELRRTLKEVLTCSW
Melanocortin receptor 5, sequence (P33032 whole entry): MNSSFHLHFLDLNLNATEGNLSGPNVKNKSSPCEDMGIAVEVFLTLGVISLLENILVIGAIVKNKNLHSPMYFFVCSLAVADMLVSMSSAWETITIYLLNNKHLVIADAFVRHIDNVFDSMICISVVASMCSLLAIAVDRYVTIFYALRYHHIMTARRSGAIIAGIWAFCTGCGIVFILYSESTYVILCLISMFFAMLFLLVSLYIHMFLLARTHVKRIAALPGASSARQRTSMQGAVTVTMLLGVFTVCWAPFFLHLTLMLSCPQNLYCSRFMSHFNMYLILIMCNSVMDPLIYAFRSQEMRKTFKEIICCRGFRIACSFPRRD
Melanocortin receptor 4, sequence (P32245 whole entry): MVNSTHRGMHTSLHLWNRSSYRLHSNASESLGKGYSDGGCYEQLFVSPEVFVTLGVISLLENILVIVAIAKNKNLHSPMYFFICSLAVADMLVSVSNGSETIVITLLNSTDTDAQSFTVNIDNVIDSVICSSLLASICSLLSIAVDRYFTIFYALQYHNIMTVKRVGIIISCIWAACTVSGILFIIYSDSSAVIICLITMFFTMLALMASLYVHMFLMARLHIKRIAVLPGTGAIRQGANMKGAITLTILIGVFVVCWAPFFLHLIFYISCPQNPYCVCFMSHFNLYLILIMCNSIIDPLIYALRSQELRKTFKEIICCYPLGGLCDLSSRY

Usually IC50 stands for the concentration needed to halve the response being measured. A higher IC50 goes with weaker potency. Consider `CC(C)(C)NC(=O)C1(C2CCCCC2)CCN(C(=O)[C@@H](Cc2ccc(Cl)cc2)NC(=O)[C@@H]2CCc3ccccc3[C@@H]2N)CC1`, for which the half-maximal inhibitory concentration (IC50) in series [1] worked out at 0.98 µM; in series [2], 0.032 µM; in series [3], 0.00077 µM; in series [4], 0.024 µM.

`CC(C)(C)NC(=O)C1(C2CCCCC2)CCN(C(=O)[C@@H](Cc2ccc(Cl)cc2)NC(=O)C2Cc3ccccc3C2N)CC1` (some centres undefined): the IC50 in [1] was determined as 1.4 µM; in [2], 0.083 µM; in series [3], 0.0019 µM; in series [4], 0.034 µM.

One may read the bioavailability as dose-corrected exposure relative to a reference, in per cent. High values mean much systemic uptake, low ones little systemic uptake. Usually half-life stands for the time in which the quantity being followed falls by half. The clearance is the volume of plasma or blood freed of the substance per unit of time. Read a high clearance as efficient removal. As a reminder, the Tmax is the time at which the peak concentration occurs. `CC(C)(C)NC(=O)C1(C2CCCCC2)CCN(C(=O)[C@@H](Cc2ccc(Cl)cc2)NC(=O)[C@H]2CCc3ccccc3[C@H]2N)CC1`: the IC50 in series [1] came to 0.53 µM; in [2] it was 0.12 µM; in series [3], 0.00037 µM; in series [4] it was 0.064 µM. Moreover, the results for the bioavailability in series [5] and in [6] were 42% and 11%, respectively. For the same compound, the half-life in series [7] is 3.4 h; in series [8] it was 2 h. Also, the clearance in [9] was found to be 11 mL/min/kg; in series [10] it was 35 mL/min/kg. Besides, the Vd is 2.9 L/kg in series [11] and 3.9 L/kg in [12]. The Tmax in series [13] was found to be 2 h.

As to `CC(C)(C)NC(=O)C1(C2CCCCC2)CCN(C(=O)[C@@H](Cc2ccc(Cl)cc2)NC(=O)[C@H]2CCc3ccccc3[C@@]2(C)N)CC1`, the IC50 in series [1] was 0.62 µM; in [2], 0.17 µM; in series [3], 0.0011 µM; in series [4], 0.031 µM.

For `CC(C)(C)NC(=O)C1(C2CCCCC2)CCN(C(=O)[C@@H](Cc2ccc(Cl)cc2)NC(=O)C2CCCc3ccccc3C2N)CC1` (some centres undefined), the IC50 stood at 0.22 µM in series [1], 0.097 µM in series [2], 0.0011 µM in series [3] and 0.054 µM in series [4].

For the origin of these results see ChEMBL document CHEMBL1144433, “1-Amino-1,2,3,4-tetrahydronaphthalene-2-carboxylic acid as a Tic mimetic: application in the synthesis of potent human melanocortin-4 receptor selective agonists” (Bioorg Med Chem Lett, 2005).
